Reference: ChEMBL document CHEMBL3525986, “Nicotinamide N-oxidation by CYP2E1 in human liver microsomes” (Drug Metab Dispos, 2013)

Key:
Format in all cases: ADME
Cytochrome P450 2E1 [1] = target: T1, Cytochrome P450 2E1 (Homo sapiens, UniProt P05181); assay: Drug metabolism in insect microsomes assessed as CYP2E1 (unknown origin)-mediated nicotinamide N-oxide formation after 30 mins by HPLC analysis; settings: 0.5 h
Procedure, shortened: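 Insect cell microsomes overexpressing CYP2E1 were diluted 4-fold with control insect microsomes. Otherwise run as for HLM: pH 7.4 phosphate, 1mM NADPH, 37°C, 30 min, across a range of NAM concentrations. Methanol stop, HILIC HPLC with UV at 254 nm. Triplicates.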

Cytochrome P450 2B6 = target: T2, Cytochrome P450 2B6 (Homo sapiens, UniProt P20813); assay: Drug metabolism in human liver microsomes assessed as CYP2B6-mediated nicotinamide N-oxide formation by HPLC analysis
T2 sequence (P20813 whole entry): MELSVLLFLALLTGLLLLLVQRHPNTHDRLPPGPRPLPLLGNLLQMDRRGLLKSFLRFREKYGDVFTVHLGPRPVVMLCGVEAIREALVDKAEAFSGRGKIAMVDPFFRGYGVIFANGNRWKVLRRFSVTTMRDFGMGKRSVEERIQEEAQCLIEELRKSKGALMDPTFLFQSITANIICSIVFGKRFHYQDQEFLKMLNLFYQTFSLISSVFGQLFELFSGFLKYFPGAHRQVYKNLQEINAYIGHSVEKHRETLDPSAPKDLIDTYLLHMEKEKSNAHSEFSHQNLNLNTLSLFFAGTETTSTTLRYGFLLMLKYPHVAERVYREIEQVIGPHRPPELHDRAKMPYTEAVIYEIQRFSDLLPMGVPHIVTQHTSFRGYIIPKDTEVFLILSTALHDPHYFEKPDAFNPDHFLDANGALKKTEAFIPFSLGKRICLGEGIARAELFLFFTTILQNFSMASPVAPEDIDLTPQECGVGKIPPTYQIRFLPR

Cytochrome P450 2E1 [2] = target: T1, Cytochrome P450 2E1; assay: Drug metabolism in human liver microsomes assessed as CYP2E1-mediated nicotinamide N-oxide formation at 3 mM after 30 mins by HPLC analysis; settings: 0.5 h, 3000 µM
Procedure, shortened: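 Pooled human liver microsomes at 1 mg/ml in 0.1 M NaH2PO4, pH 7.4, with 1mM NADPH were preincubated 2 min at 37°C. NAM was added at varied concentrations and run 30 min, then stopped with ice-cold methanol. N-oxide was measured by HILIC HPLC with UV at 254 nm against a standard curve. Km and Vmax came from a Michaelis-Menten nonlinear fit. Triplicates.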

Cytochrome P450 2E1 [3] = target: T1, Cytochrome P450 2E1; assay: Drug metabolism in human liver microsomes assessed as antibody-mediated reduction in CYP2E1-mediated nicotinamide N-oxide formation at 2 mM by HPLC analysis relative to control; set-up: scale not given: the % may be the effect or the level left; settings: 2000 µM
Procedure, shortened: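 HLM (1 mg/ml, pH 7.4 phosphate, 1mM NADPH) were preincubated 5 min at 37°C with 15 microgram anti-CYP2E1 or control mouse antibody. Control antibody was dialysed against Tris to remove azide. Then 2 mM NAM was added for 30 min. HPLC-UV 254 nm quantitation was expressed against the control antibody. Triplicates.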

Cytochrome P450 2A6 = target: T3, Cytochrome P450 2A6 (Homo sapiens, UniProt P11509); assay: Drug metabolism in human liver microsomes assessed as CYP2A6-mediated nicotinamide N-oxide formation by HPLC analysis
T3 sequence (P11509 whole entry): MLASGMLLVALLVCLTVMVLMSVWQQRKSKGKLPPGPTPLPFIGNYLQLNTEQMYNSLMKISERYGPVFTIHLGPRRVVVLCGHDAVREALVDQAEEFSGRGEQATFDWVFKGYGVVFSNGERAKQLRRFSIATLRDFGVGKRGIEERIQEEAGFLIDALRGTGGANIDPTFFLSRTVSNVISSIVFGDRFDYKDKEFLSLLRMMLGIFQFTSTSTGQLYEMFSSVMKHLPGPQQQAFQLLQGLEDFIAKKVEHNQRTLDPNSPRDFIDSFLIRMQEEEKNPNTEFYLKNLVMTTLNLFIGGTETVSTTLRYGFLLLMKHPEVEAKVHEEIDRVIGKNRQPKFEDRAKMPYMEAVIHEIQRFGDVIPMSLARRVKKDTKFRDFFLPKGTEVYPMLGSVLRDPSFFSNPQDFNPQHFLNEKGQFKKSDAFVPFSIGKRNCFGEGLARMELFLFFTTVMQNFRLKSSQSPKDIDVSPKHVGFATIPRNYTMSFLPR

Cytochrome P450 2E1 [4] = target: T1, Cytochrome P450 2E1; assay: Drug metabolism in human liver microsomes assessed as diethyldithiocarbamate-mediated reduction of CYP2E1-mediated nicotinamide N-oxide formation at 2 mM by HPLC analysis relative to control; settings: 2000 µM
Procedure, shortened: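 Microsomes (1 mg/ml HLM, 1mM NADPH, pH 7.4) were preincubated 30 min with 100 μM diethyldithiocarbamate (final 0.1% methanol). Then 2 mM NAM was added for 30 min at 37°C. N-oxide was quantified by HILIC HPLC at 254 nm versus control. Triplicate means, t-test.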

Cytochrome P450 2E1 [5] = target: T1, Cytochrome P450 2E1; assay: Drug metabolism in human liver microsomes assessed as CYP2E1-mediated nicotinamide N-oxide formation preincubated for 5 mins at 45 degC after 30 mins by HPLC analysis in absence of NADPH; settings: 0.5 h
Procedure, shortened: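 Before assay, HLM were heated 5 min at 45°C with or without NADPH. Incubation then ran with 2 mM NAM for 30 min in pH 7.4 phosphate buffer. NAM N-oxide was quantified by HILIC HPLC (UV 254 nm) from a standard curve. Triplicate determinations, t-test.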

Cytochrome P450 2E1 [6] = target: T1, Cytochrome P450 2E1; assay: Drug metabolism in human liver microsomes assessed as chlorzoxazone-mediated reduction of CYP2E1-mediated nicotinamide N-oxide formation at 2 mM by HPLC analysis relative to control; settings: 2000 µM
Procedure, shortened: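 Human liver microsomes (1 mg/ml, 1mM NADPH, pH 7.4) were incubated with 2 mM NAM plus 100 μM chlorzoxazone (final 1% acetonitrile) for 30 min at 37°C. Methanol quench, then HILIC HPLC, UV 254 nm. Compared against solvent control; triplicates, t-test.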

[7] = target: T4, Flavin-containing monooxygenase 3 (Homo sapiens, UniProt P31513); assay: Drug metabolism in insect microsomes assessed as FMO3 (unknown origin)-mediated nicotinamide N-oxide formation after 30 mins by HPLC analysis; settings: 0.5 h
T4 sequence (P31513 whole entry): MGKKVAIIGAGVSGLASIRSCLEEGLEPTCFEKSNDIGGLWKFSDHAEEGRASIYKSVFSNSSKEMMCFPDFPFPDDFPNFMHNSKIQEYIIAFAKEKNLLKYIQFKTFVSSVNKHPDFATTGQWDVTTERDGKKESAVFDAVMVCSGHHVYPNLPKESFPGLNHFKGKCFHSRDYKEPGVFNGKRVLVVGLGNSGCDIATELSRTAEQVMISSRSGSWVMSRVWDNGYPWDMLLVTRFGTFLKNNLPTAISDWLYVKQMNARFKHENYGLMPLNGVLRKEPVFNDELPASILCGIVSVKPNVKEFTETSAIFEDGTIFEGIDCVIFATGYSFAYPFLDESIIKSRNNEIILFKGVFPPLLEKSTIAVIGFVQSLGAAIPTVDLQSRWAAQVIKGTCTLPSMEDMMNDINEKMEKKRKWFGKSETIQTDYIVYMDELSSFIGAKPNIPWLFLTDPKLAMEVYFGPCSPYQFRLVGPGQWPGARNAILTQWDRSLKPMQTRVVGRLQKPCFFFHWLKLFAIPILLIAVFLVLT

T1 sequence (P05181 whole entry): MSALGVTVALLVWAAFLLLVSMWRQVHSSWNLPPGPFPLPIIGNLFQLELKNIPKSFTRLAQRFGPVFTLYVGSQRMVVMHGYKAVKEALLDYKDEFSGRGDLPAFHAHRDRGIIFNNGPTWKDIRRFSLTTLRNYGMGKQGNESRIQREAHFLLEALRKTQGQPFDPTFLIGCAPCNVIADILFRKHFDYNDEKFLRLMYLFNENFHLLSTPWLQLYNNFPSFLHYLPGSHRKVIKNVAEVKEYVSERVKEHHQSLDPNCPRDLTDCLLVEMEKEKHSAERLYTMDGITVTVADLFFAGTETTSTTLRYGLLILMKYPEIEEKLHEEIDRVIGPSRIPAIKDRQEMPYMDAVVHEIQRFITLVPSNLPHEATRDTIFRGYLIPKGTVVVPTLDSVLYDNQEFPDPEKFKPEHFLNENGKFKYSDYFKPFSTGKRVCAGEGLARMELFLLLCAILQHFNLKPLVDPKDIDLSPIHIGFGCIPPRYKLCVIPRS

Drug metabolism (Cytochrome P450 2E1 [1]): Dose-dependent effect
Drug metabolism (Cytochrome P450 2B6): metabolite_not_detected
Drug metabolism (Cytochrome P450 2E1 [2]): metabolite_detected
Activity (Cytochrome P450 2E1 [3]): < 8%
Drug metabolism (Cytochrome P450 2A6): metabolite_not_detected
fold change (FC) (Cytochrome P450 2E1 [4]): 8
Drug metabolism (Cytochrome P450 2E1 [5]): metabolite_detected
fold change (FC) (Cytochrome P450 2E1 [6]): > 5
Drug metabolism [7]: metabolite_not_detected
Structure (SMILES): NC(=O)c1cccnc1 [NIACINAMIDE]
